Compounds with a hit are over-represented: about 2.7% of the library has one in this group of screens.
Lipid droplet = hepatic lipid droplet formation modulation | AML12 mouse hepatocytes, oleate lipid droplets, BODIPY imaging | inhibition, % at 6.5 µM | 240,000 tested, 0.4% active | AID 1656;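 active = lipid droplet intensity inhibited by at least 50%, with more than 500 cells counted; inconclusive = wells with under 300 cells, treated as cytotoxic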
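System: AML12 hepatocytes (mouse). Probe or stimulus: oleic acid at 100 µM to induce lipid droplet formation. Times: overnight treatment with compound plus oleate. Detection: Image-based BODIPY and DAPI two-channel analysis. Evaluation: percent inhibition of filter-corrected integrated lipid droplet intensity per well.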
NTR1 agonist = NTR1 (human) agonism; NTR1-U2OS beta-arrestin-GFP spot imaging, agonist mode; activation, % at 20 µM; 330,000 tested, 0.17% active;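 active = activation at or above 40% of the spot to cytoplasm intensity ratio, with at least 20 cells analyzed; inconclusive = wells under 20 cells, flagged as cytotoxic or low count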
PREPL inh = inhibits the human prolyl oligopeptidase-like enzyme; recombinant PREPL, fluorescence polarization activity-based probe; Q4J6C6; AID 2751; 320,000 tested, 0.68% active; inhibition, % at 5.96 µM; in the data active = inhibition above about 43%
Target sequence (Q4J6C6 whole entry, looked up): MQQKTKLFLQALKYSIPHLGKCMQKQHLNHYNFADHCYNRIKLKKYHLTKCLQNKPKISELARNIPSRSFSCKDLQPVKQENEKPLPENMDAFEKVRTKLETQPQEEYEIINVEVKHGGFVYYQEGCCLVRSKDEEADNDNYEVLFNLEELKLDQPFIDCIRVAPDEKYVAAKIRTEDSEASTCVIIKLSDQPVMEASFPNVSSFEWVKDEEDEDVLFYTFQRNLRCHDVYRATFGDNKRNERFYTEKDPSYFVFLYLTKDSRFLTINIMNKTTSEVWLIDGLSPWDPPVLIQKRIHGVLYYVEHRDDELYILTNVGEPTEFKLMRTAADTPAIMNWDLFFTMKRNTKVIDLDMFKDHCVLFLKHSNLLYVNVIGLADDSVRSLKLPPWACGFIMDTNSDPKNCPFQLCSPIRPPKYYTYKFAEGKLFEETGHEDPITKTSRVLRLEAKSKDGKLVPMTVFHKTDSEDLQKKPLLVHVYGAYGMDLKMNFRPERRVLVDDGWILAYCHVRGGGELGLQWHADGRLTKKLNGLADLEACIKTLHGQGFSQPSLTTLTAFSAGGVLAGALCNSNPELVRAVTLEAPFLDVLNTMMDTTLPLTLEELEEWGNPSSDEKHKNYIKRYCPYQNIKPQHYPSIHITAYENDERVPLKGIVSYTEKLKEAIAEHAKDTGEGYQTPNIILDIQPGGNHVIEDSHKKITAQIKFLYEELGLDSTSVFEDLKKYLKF
HTR2A ag = activates the mouse 5-HT2A serotonin receptor | P35363 | CHO-K1 mHTR2A beta-arrestin complementation, luminescence; percent of 30 µM serotonin response | activation, % at 7.6 µM | 360,000 tested, 0.66% active;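 active = activation above a run cutoff, the mean activation of all tested compounds plus 3 SD, cut at about 14% in these data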
MC4R antagonist = antagonists of human melanocortin 4 receptor (MC4R). 360,000 tested, 0.48% active. inhibition, % at 6.5 µM. MC4R-expressing cells, MTII-stimulated cAMP, LANCE TR-FRET. AID 540295;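 active = inhibition above its plate's cutoff, the mean of tested wells on that plate plus 3 SD, cut at about 29% in these data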
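material = U2OS cells stably expressing human melanocortin 4 receptor (MC4R) | also added = Melanotan II challenge | dosing = single nominal compound dose of 6.5 µM | detection = TR-FRET with Eu-cAMP and labeled anti-cAMP, 671 nm | replication = singlicate | timing = compound 30 min, challenge 1 h, detection 1 h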
MC4R ag barr = human MC4R agonism via beta-arrestin; activation, % at 8.9 µM; 360,000 tested, 0.98% active; U2OS MC4R beta-arrestin complementation, luminescence; percent of melanotan II response, DMSO zero; P32245;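 active = activation above a per-plate cutoff, the mean activation of sample wells on that plate plus 3 SD, cut at about 8% in these data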
Large screens that a line does not name were inactive.

COc1cc(/C=C/C(=O)OCC(=O)N(C)Cc2ccccc2)ccc1O	none (no result: Lipid droplet)
O=C(c1cc2c(s1)CCCC2)n1cccn1	PREPL inh 68
CCOc1cccc2sc(N(CCCN(C)C)C(=O)c3ccc(S(=O)(=O)N(CC)Cc4ccccc4)cc3)nc12	NTR1 agonist 52
CC1(NC(=S)Nc2ccccc2)CCS(=O)(=O)C1 (configuration not stated)	MC4R ag barr 9.1
CCOC(=O)[C@]12CCC=C1N(Cc1ccc(Cl)cc1Cl)C(=O)[C@H](CC(=O)NCCCN1CCCC1=O)C2	none (no result: Lipid droplet, NTR1 agonist, PREPL inh, MC4R antagonist, MC4R ag barr)
O=C(NCC(=O)N1CCN(c2ccccn2)CC1)c1ccc(Br)o1	none
Cc1cc(Oc2ccc(Br)cc2)nc(SCC(=O)c2ccccc2)n1	MC4R ag barr 8.6
COC(=O)c1ccc(C)c(NS(=O)(=O)c2cn(C)nc2C)c1	none
Cc1ccc(C(C)(C)C)cc1S(=O)(=O)N1CCC(C(=O)N2CCN(c3ccc(O)cc3)CC2)CC1	none (no result: Lipid droplet)
CCOc1ccc(C(=O)COC(=O)CN2C(=O)NC3(CCCCC3C)C2=O)cc1 (configuration not stated)	none (no result: Lipid droplet)
COc1ccc(/C=N/NC(=O)c2nc(Cl)c(Cl)c(N)c2Cl)cc1COc1ccc(F)cc1F	MC4R ag barr 11 (no result: Lipid droplet)
CCc1ccc(S(=O)(=O)/N=C2\C=C(Nc3cccc(C(=O)O)c3)C(=O)c3ccccc32)cc1	none
OC(c1ccc(-c2ccccc2)cc1)c1ncc(-c2ccc(C(F)(F)F)cc2)[nH]1 (configuration not stated)	MC4R ag barr 9.5 (no result: Lipid droplet, NTR1 agonist, PREPL inh)
O=C(NC(=S)Nc1ccccn1)c1ccccc1	Lipid droplet 61
Cc1nc(/N=C\c2ccc(N(C)C)cc2)sc1C	none (no result: Lipid droplet)
O=C(Nc1ccccc1)N1CCN(Cc2ccc(Cl)cc2)CC1	none
O=C(COC(=O)c1ccc([N+](=O)[O-])s1)NCCc1ccccc1	HTR2A ag 17 (no result: Lipid droplet)
Cc1cccc(OCC(=O)Nc2nc(-c3ccncc3)cs2)c1	none (no result: Lipid droplet)
CC(=O)c1nn(-c2cccc(Br)c2)cc1C(=O)c1ccccc1	MC4R ag barr 9.4
O=C(N/N=C/c1cn(-c2ccccc2)nc1-c1cc2ccccc2o1)c1c[nH]c2ccccc12	Lipid droplet 52
O=C(Nc1cc([N+](=O)[O-])ccc1C(=O)Nc1cccnc1)c1ccccc1	none
Cc1ccc2nc(NC(=O)CCNS(=O)(=O)c3cccs3)sc2c1	none
CCOC(=O)c1nc(C)nc(Sc2n[nH]c(-c3cc(Cl)cc(Cl)c3)n2)c1C	none
CCCN1C(=O)/C(=C/c2ccc(N3CCOCC3)cc2)NC1=S	none
Cc1ccccc1NC(=O)c1sc(Cl)nc1-c1ccccc1	none
CCn1c(CNC(=O)c2ccccc2Br)nnc1SCC(=O)NC1=NCCS1	none
COc1ccc(Nc2nc(-c3cccs3)nc3ccccc23)c(OC)c1	none
Cc1cccc(C)c1NC(=O)CN1CCN(CC(=O)NCC2(N3CCCCC3)CCCCC2)CC1	none (no result: Lipid droplet)
CC(Sc1nnc(-c2cccnc2)n1-c1ccccc1F)C(=O)N1CCCc2ccccc21 (configuration not stated)	none (no result: HTR2A ag, MC4R antagonist, MC4R ag barr)
CSCCC(NC(=O)c1ccco1)C(=O)N(C)CC(=O)Nc1c(Cl)cccc1Cl (configuration not stated)	none (no result: Lipid droplet)
CCOc1ccc(CNC(=O)CCCN2C(=O)C(c3ccccc3)Oc3cccnc32)cc1 (configuration not stated)	MC4R ag barr 9.1
CCCn1c(O)c2ccc(C(=O)N=NC(=O)c3cccnc3)cc2c1O	HTR2A ag 21 (no result: Lipid droplet)
CN1CCN(Cc2cc(COCc3ccccc3)c3cccnc3c2O)CC1	PREPL inh 47 (no result: Lipid droplet)
Cc1cc(OCC(=O)OCC(=O)N(C)C2CCS(=O)(=O)C2)ccc1Cl (configuration not stated)	none (no result: Lipid droplet, PREPL inh)
Cc1ccc(C23CC4CC(CC(C(=O)OCC(=O)NC5CCS(=O)(=O)C5)(C4)C2)C3)cc1 (configuration not stated)	none
COc1ccc(N2CCN(C(=O)CN3C(=O)NC4(CCCCC4C)C3=O)CC2)cc1 (configuration not stated)	none (no result: Lipid droplet)
c1ccc(CCNc2nc(-c3cccnc3)cs2)cc1	PREPL inh 49
C#CCOCCOCCOCCNc1nc(N2CCN(C(=O)CCCCCCCCCCNC(=O)[C@H](CCCN=C(N)N)n3cc(C[C@@H](C)CC)nn3)CC2)nc(N2CCN(C(=O)CCCCCCCCCCNC(=O)[C@@H]([C@H](C)CC)n3cc(CCCCCN)nn3)CC2)n1	PREPL inh 60 (no result: Lipid droplet, HTR2A ag, MC4R antagonist, MC4R ag barr)
O=C(CNS(=O)(=O)c1ccccc1)N1CCN(Cc2ccccc2)CC1	none
CCCCOc1ccc(C(=O)N/C(=C\c2cccc([N+](=O)[O-])c2)C(=O)OCCC)cc1	MC4R ag barr 8.8 (no result: Lipid droplet)
CN(C)c1ccc(S(=O)(=O)c2ccc(Cl)cc2)cc1	MC4R ag barr 8.3 (no result: Lipid droplet)
CCc1ccc(NC(=O)Cn2nc(C(F)(F)F)c3c2CCC3)cc1	MC4R ag barr 9.2 (no result: Lipid droplet)
C#CCOCCOCCOCCNc1nc(N2CCN(C(=O)CCCCCCCCCCNC(=O)[C@@H](CCSC)n3cc(CCO)nn3)CC2)nc(N2CCN(C(=O)CCCCCCCCCCNC(=O)[C@H](CCCN=C(N)N)n3cc(C[C@@H](C)CC)nn3)CC2)n1	MC4R antagonist 60 (no result: Lipid droplet)
COC(=O)C1=C[C@@H](C(=O)OC)[C@@H]2C3=C(C(=O)C2(C)C)[C@H](C)n2c(=O)n(-c4ccccc4)c(=O)n2[C@@H]3C1	none (no result: Lipid droplet)
Fc1ccc(-c2nc3c(-c4ccc(Cl)cc4)cnn3cc2CCN2CCOCC2)cc1	MC4R ag barr 8.8
COc1ccc(CN(CCC(c2ccccc2)c2ccc(OC(C)C)cc2)C(=O)CCl)cc1OC (configuration not stated)	MC4R ag barr 21
CCn1c(CCCOc2ccc(Cl)cc2Cl)nnc1SCC(=O)Nc1cccc(F)c1	MC4R ag barr 9.8 (no result: Lipid droplet)
O=C(Nc1ccsc1C(=O)NC1CCCCC1)c1ccc(F)cc1	MC4R ag barr 12.0 (no result: Lipid droplet)
CCOC(=O)/C(C#N)=C\C1=C(N2CCOCC2)CC(C)(C)OC1	none
O=C(c1ccco1)N1CCN(Cc2cccnc2)CC1	none
CCOC(=O)c1sc(NC(=O)CSC(=S)N2CCN(C)CC2)nc1C	none
CCN1CCN(CC(=O)Nc2ccc3c(c2)OCO3)C(=O)C1=O	HTR2A ag 23.2
CCc1nc2c(OCc3cc(Cl)cc(Cl)c3)cccn2c1N(C=O)Cc1ccc(OC)cc1	none (no result: Lipid droplet, NTR1 agonist, PREPL inh)
CCC(CO)Nc1ccn2nc(-c3cccc(Cl)c3)cc2n1 (configuration not stated)	none (no result: Lipid droplet, NTR1 agonist, PREPL inh)
N#C/C(=C/c1ccc(-c2ccc(S(N)(=O)=O)cc2)o1)c1nc2ccccc2s1	none
Cc1cccc(Nc2nc(-c3ccc(O)cc3O)cs2)n1	MC4R ag barr 9.4
Nc1ccn([C@@H]2O[C@H](C(=O)N(CCC3=CCCCC3)CC3CC3)[C@@H](O)[C@H]2O)c(=O)n1	none (no result: Lipid droplet, NTR1 agonist, PREPL inh, MC4R antagonist, MC4R ag barr)
O=C(NCc1ccccn1)C1CC(c2ccccc2Cl)=NO1 (configuration not stated)	HTR2A ag 15
O=[N+]([O-])c1nn(-c2ccccc2)[n+]([O-])c1N1CCN(c2ccccc2F)CC1	MC4R ag barr 9.3
O=C(C[C@H]1CC[C@H]2[C@@H](COC[C@@H](O)CN2C(=O)c2cnccn2)O1)NCc1ccc(Oc2ccccc2)cc1	none (no result: Lipid droplet, NTR1 agonist, PREPL inh, MC4R antagonist, MC4R ag barr)
CCCNC(=O)CSc1n[nH]c(=O)n1CCc1ccccc1	none
CCOc1ccc(N2C(=O)/C(=C/c3cccs3)N(CC(=O)OC)C2=S)cc1	MC4R ag barr 20 (no result: Lipid droplet)

Compound activity from PubChem BioAssay.
